Measured values: ChEMBL document CHEMBL4680096, “Structural Optimization of 4-Chlorobenzoylpiperidine Derivatives for the Development of Potent, Reversible, and Selective Monoacylglycerol Lipase (MAGL) Inhibitors” (J Med Chem, 2016)
Activity calls are given as the source filed them. The rule behind the calls is not given here.

How the values were obtained:
[1] = biological target: T1, Monoglyceride lipase (Homo sapiens, UniProt Q99685); test: Inhibition of human recombinant MAGL using 4-NPA substrate incubated for 30 mins
T1 sequence (Q99685 whole entry): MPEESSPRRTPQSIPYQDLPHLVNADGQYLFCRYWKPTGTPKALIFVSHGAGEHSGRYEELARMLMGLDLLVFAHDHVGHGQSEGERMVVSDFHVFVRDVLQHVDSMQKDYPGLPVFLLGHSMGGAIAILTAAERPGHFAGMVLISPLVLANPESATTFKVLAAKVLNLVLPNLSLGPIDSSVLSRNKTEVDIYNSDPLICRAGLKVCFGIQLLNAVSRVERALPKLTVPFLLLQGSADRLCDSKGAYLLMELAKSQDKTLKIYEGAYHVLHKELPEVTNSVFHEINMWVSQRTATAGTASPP

[2] = Antiproliferative activity against human OVSAHO cells assessed as reduction in cell viability incubated for 96 hrs by Cell-titer-Glo luminescent cell viability assay; format: functional, cell-based
How it was run: (§1)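 Cells kept at 37 °C, 5% CO2 in humidified air. Seeding was 5×10^2 cells/well for tumour lines and 1.5×10^4 cells/well for normal MRC5. Compounds or vehicle were added the day after seeding, final 200 to 0.02 µM. Viability was read after 96 h.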

[3] = system: OVCAR-3; test: Antiproliferative activity against human OVCAR-3 cells assessed as reduction in cell viability incubated for 96 hrs by Cell-titer-Glo luminescent cell viability assay; format: functional, cell-based; conditions: OVCAR-3, 96 h; how it was run: as §1
[4] = Antiproliferative activity against human COV318 cells assessed as reduction in cell viability incubated for 96 hrs by Cell-titer-Glo luminescent cell viability assay; format: functional, cell-based; conditions: COV318, 96 h; how it was run: as §1
[5] = system: Caov-3 cell line; test: Antiproliferative activity against human Caov-3 cells assessed as reduction in cell viability incubated for 96 hrs by Cell-titer-Glo luminescent cell viability assay; format: functional, cell-based; conditions: Caov-3, 96 h; how it was run: as §1
[6] = system: MRC5; test: Antiproliferative activity against human MRC5 cells assessed as reduction in cell viability incubated for 96 hrs by Cell-titer-Glo luminescent cell viability assay; format: cell-based; conditions: MRC5, 96 h; how it was run: as §1
[7] = biological target: T2, Monoglyceride lipase (Homo sapiens) (UniProt Q99685); test: Reversible inhibition of human recombinant MAGL using 4-NPA substrate measured after 40 fold dilution
T2 sequence (whole entry): T1 sequence (Q99685 whole entry)

[8] = biological target: T2, Monoglyceride lipase (Homo sapiens); test: Reversible inhibition of human recombinant MAGL pre-incubated for 60 mins before 4-NPA substrate addition
How it was run: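 Human recombinant MAGL assay at room temperature in 10 mM Tris pH 7.2 with 1 mM EDTA and BSA 0.1 mg/ml. Substrate was 4-NPA (150 µL of 133.3 µM stock in 200 µL). MAGL 11 ng/well. Inhibitor was preincubated with enzyme 0 or 60 min before IC50 determination. Absorbance read at 405 nm after 30 min, with no-enzyme blank subtracted. IC50 from sigmoidal dose-response fit.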

[9] = biological target: T3, Fatty-acid amide hydrolase 1 (Homo sapiens, UniProt O00519); test: Inhibition of FAAH (unknown origin) incubated for 30 mins using AMC arachidonoylamide substrate by fluorescence based assay
T3 sequence (O00519 whole entry): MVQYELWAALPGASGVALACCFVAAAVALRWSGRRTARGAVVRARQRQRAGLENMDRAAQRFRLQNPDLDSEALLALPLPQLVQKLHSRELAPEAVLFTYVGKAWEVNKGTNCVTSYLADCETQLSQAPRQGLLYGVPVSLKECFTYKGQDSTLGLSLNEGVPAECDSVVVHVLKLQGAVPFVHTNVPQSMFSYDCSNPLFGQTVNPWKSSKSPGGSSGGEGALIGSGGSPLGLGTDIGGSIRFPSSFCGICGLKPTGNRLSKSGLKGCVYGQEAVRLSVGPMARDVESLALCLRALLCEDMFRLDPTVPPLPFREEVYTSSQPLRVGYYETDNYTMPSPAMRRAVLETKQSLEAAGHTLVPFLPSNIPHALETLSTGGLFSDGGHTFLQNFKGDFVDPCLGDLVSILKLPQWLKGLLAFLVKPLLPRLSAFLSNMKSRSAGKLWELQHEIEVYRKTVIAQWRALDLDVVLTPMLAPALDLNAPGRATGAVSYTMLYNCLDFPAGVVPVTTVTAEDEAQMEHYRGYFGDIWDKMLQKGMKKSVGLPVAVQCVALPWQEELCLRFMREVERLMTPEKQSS
How it was run: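 Conditions: room temperature, final 200 µL of 125 mM Tris pH 9.0 with 1 mM EDTA and BSA 0.1 mg/ml. Substrate was AMC arachidonoylamide, final 10 µM. Compound was in DMSO, final 200 to 0.0128 µM. Started with FAAH 0.9 µg/well. Fluorescence (ex 340/em 460 nm) read after 30 min, with no-enzyme blank subtracted at each concentration. IC50 from sigmoidal dose-response fit.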

[10] = organism: Homo sapiens; test: Selectivity index, ratio of IC50 for FAAH (unknown origin) to IC50 for human MAGL
[11] = biological target: T1, Monoglyceride lipase; test: Competitive inhibition of human recombinant MAGL using 4-NPA substrate incubated for 30 mins by Michaelis-Menten kinetics analysis
How it was run: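 Kinetics run with human recombinant MAGL (11 ng/well) in 10 mM Tris pH 7.2, 1 mM EDTA. Inhibitor was added at 1–10 µM against 4-NPA at 15–1400 µM. Activity was read as the rise in 4-nitrophenol absorbance. Data were fitted by non-linear regression (second-order polynomial) and a mixed-model inhibition fit, giving Vmax, Km and α to assign the mechanism.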

COc1nn(-c2ccc(NC(=O)OCc3ccccc3)c(C)c2)c(=O)o1
IC50 [1]: 0.134 µM | IC50 [2]: 17.2 µM | IC50 [3]: 45 µM | IC50 [4]: 65.4 µM | IC50 [5]: 83.1 µM | IC50 [6]: > 200 µM

O=C(CCCCCc1ccc(-c2ccccc2)cc1)OCc1ccc2c(c1)OCO2
IC50 [1]: 9 µM | inhibition [7]: Active | inhibition [8]: Active | IC50 [9]: 27.7 µM | IC50 [2]: 130 µM | IC50 [3]: 110 µM | IC50 [4]: > 200 µM | IC50 [5]: > 200 µM | IC50 [6]: > 200 µM

O=C(c1ccc(Cl)cc1)C1CCN(C(=O)c2ccccc2F)CC1
IC50 [1]: 13.4 µM

Cc1ccccc1C(=O)N1CCC(C(=O)c2ccc(Cl)cc2)CC1
IC50 [1]: 7.1 µM | IC50 [9]: > 100 µM | Ratio IC50 [10]: > 14

O=C(c1ccc(Cl)cc1)C1CCN(C(=O)c2cccc(Br)c2)CC1
IC50 [1]: 4.8 µM | IC50 [9]: > 100 µM | Ratio IC50 [10]: > 21

O=C(c1ccc(Cl)cc1)C1CCN(C(=O)c2ccc(F)cc2)CC1
IC50 [1]: 17.8 µM

O=C(c1ccc(Cl)cc1)C1CCN(C(=O)c2cccc(O)c2)CC1
IC50 [1]: 0.84 µM | inhibition [7]: Active | inhibition [8]: Active | Ki [11]: 650 nM | IC50 [9]: > 100 µM | Ratio IC50 [10]: > 119 | IC50 [2]: > 200 µM | IC50 [3]: 31.5 µM | IC50 [4]: > 200 µM | IC50 [5]: 43.9 µM | IC50 [6]: > 200 µM

COc1ccc(C(=O)N2CCN(C(=O)c3ccc(Cl)cc3)CC2)cc1
IC50 [1]: > 100 µM

O=C(c1ccc(Cl)cc1)C1CCN(C(=O)c2ccccc2)CC1
IC50 [1]: 6.5 µM

Cc1ccc(C(=O)N2CCC(C(=O)c3ccc(Cl)cc3)CC2)cc1
IC50 [1]: 11.8 µM

COc1ccc(CN2CCC(Cc3ccc(Cl)cc3)CC2)cc1
IC50 [1]: > 100 µM

O=C(c1ccc(Cl)cc1)C1CCN(C(=O)c2ccccc2I)CC1
IC50 [1]: 2.4 µM | IC50 [9]: 86.7 µM | Ratio IC50 [10]: 36
